From publication PMC10600558 (Molecular Imaging and Radionuclide Therapy, 2023)

Legend:
[1] = Excretion from the kidneys after injection; type: in vivo; conditions: 24 h after injection, 9 patients, mean ± SD, relative to injected activity
How it was run: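 Patients received 100-120 kBq/kg of the test radioligand as a slow intravenous injection over 5 min, with arginine/lysine kidney protection. The amount excreted in urine was quantified against standard samples prepared at the time of injection. The excretion rate was expressed relative to injected activity and reported as mean ± standard deviation.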

[2] = test system: metastatic neuroendocrine tumors (NETs); experiment: Response evaluation by [^68Ga]Ga-DOTATATE PET/CT and RECIST 1.1; type: in vivo, patients; conditions: [^68Ga]Ga-DOTATATE PET/CT three months after treatment, n=9 evaluated
How it was run: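 Treatment was 100-120 kBq/kg given intravenously over 5 min. Response was read on [68Ga]Ga-DOTATATE PET/contrast-enhanced CT within 4 weeks before and 12-16 weeks after treatment, repeated 12-18 weeks after each cycle until progression or death, and scored by RECIST 1.1 on the ceCT. PFS ran from the first administration and was estimated by Kaplan-Meier. Response comparisons used chi-square, with p<0.05 taken as significant.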

[3] = In vitro stability of [^225Ac]Ac-DOTATATE in saline; type: physicochemical; conditions: 37 °C, up to 5 h, n=3, slight decrease in stability after 5 h
[4] = Toxicity and side effects according to CTCAE v5.0; type: in vivo, patients
How it was run: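 Patients were treated as inpatients with amino-acid renal protection and ondansetron premedication. Vital signs were recorded every 60 min for 5 h, and complaints were tracked for 24 h. Adverse events were graded by CTCAE v5.0 three months after each cycle. Haematological, renal and liver values before versus after the last cycle were compared by Wilcoxon rank sum test and reported as mean ± standard deviation, with p<0.05 taken as significant.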

[5] = test system: NET; conditions: recent study of the same group; cited from earlier work
[6] = In vivo stability in patients' blood and urine samples; conditions: RP-HPLC
How it was run: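 Samples came from the first 3 patients: blood at 0-10 min and urine up to 3 h post-injection. Blood was precipitated with acetonitrile (1:1) and centrifuged for 5 min at 14,680 rpm, and the supernatant was diluted 1:1 with water. Urine was diluted with water, filtered and analysed immediately. Both went to RP-HPLC, and fractions were gamma-counted (440 keV, [213Bi]) at least 20 h later and plotted by tube number.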

[7] = [^68Ga]Ga-DOTATATE uptake of parotid glands; type: in vivo, patients; conditions: [^68Ga]Ga-DOTATATE PET/CT
How it was run: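 Parotid SUVmax was read on [68Ga]Ga-DOTATATE PET/CT at baseline and after cycles of treatment. Pre/post values were compared by Wilcoxon rank sum test and reported as mean ± standard deviation, with p<0.05 taken as significant.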

[8] = test system: neuroendocrine tumors (NETs); conditions: NETTER-1 trial; cited from earlier work
[9] = CTCAE v5.0, 8 patients analysed, n=1 (grade 2, after 3 cycles)

Substance | mean excretion rate from the kidneys [1] [%] | progressive disease ([2]; n=1) [%] | partial response (PR) ([2]; n=4) [%] | RP-HPLC profile of saline incubation samples [3] | hematotoxicity rate [4, 9] [%] | nephrotoxicity rate [4, 9] [%] | grade 3-4 toxicities ([4]; CTCAE v5.0, mean activity 8.2±0.6 MBq per cycle, 1-3 cycles) | lymphocyte count ([4]; all patients, p<0.05) | acute side effects during the injection ([4]; nausea or vomiting, slow injection over 5 min, 100-120 kBq/kg) | xerostomia ([4]; patient complaints) | disease control rate [5] [%] | time stable in vivo (urine and blood samples) ([6]; first 3 patients, blood 0-10 min, urine up to 3 h after injection) [h] | time remained stable in urine ([6]; patient urine samples up to 3 h after injection) | mean parotid SUVmax after two cycles ([7]; n=6, baseline 2.98±0.96, p=0.73) | mean parotid SUVmax after the first cycle ([7]; n=9, baseline 2.98±0.96, p=0.93) | estimated median progression-free survival (PFS) [8] [months]
[^225Ac]Ac-DOTATATE | 56±9.7 | 11 | 44.4 | single radioactivity peak | 12.5 | 12.5 | No grade 3-4 toxicities | transient decrease | did not observe any acute side effects | did not complain of xerostomia | 79.8 | ≥ 3 | up to 3 h | 2.48±0.59 | 2.07±0.93 | –
[^177Lu]Lu-DOTATATE | – | – | – | – | – | – | – | – | – | – | – | – | – | – | – | 40
